Test results published in ChEMBL document CHEMBL3044889, “Synthesis and quantitative structure-activity relationship (QSAR) study of novel 4-acyloxypodophyllotoxin derivatives modified in the A and C rings as insecticidal agents” (2013).

Key:
Format in all cases: functional
Mythimna separata [1] = assay: Insecticidal activity against pre-third-instar larvae of Mythimna separata (Oriental armyworm) assessed as corrected mortality rate at 1 mg/ml measured after 10 days by the leaf-dipping method; conditions: 240 h
Procedure, shortened: (§1)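 Test solutions 1 mg/mL in acetone; fresh wheat leaves dipped 3 s, air-dried indoors; acetone-only leaves as blank control. Ten larvae per dish fed treated leaves, topped up if consumed; untreated fresh leaves from 48 h until adult emergence. Held at 25 ± 2 °C, RH 65-80%, 12 h/12 h light/dark. Corrected mortality = (T − C) × 100/(1 − C).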

Mythimna separata [2] = assay: Insecticidal activity against pre-third-instar larvae of Mythimna separata (Oriental armyworm) assessed as corrected mortality rate at 1 mg/ml measured after 20 days by the leaf-dipping method; conditions: 480 h; procedure, shortened: as §1
Mythimna separata [3] = assay: Insecticidal activity against pre-third-instar larvae of Mythimna separata (Oriental armyworm) assessed as corrected mortality rate at 1 mg/ml measured after 35 days by the leaf-dipping method; conditions: 840 h; procedure, shortened: as §1

Structure (SMILES)	mortality at 1000 µg/mL (Mythimna separata [1])	mortality at 1000 µg/mL (Mythimna separata [2])	mortality at 1000 µg/mL (Mythimna separata [3])
COc1cc2c(cc1OC)[C@H](O)[C@H]1COC(=O)[C@@H]1[C@@H]2c1cc(OC)c(OC)c(OC)c1 [6,7-O,O-DEMETHYLENE-6,7-O,O-DIMETHYLPODOPHYLLOTOXIN]	0%	23.3%	36.7%
COc1cc2c(cc1OC)[C@@H](OC(=O)Cc1ccccc1)[C@H]1COC(=O)[C@@H]1[C@@H]2c1cc(OC)c(OC)c(OC)c1	10%	16.7%	33.3%
COc1cc([C@@H]2c3cc(OCc4ccccc4)c(OCc4ccccc4)cc3[C@@H](OC(=O)Cc3ccccc3)[C@H]3COC(=O)[C@H]23)cc(OC)c1OC	3.3%	16.7%	40%
COc1cc2c(cc1OC)[C@H](OC(=O)Cc1cccc3ccccc13)[C@H]1COC(=O)[C@@H]1[C@@H]2c1cc(OC)c(OC)c(OC)c1	10%	26.7%	60%
COc1cc2c(cc1OC)[C@H](OC(C)=O)[C@H]1COC(=O)[C@@H]1[C@@H]2c1cc(OC)c(OC)c(OC)c1	10%	23.3%	36.7%
CCCCCC(=O)O[C@H]1c2cc(OC)c(OC)cc2[C@@H](c2cc(OC)c(OC)c(OC)c2)[C@H]2C(=O)OC[C@@H]21	6.7%	23.3%	36.7%
COc1cc2c(cc1OC)[C@@H](O)[C@H]1COC(=O)[C@@H]1[C@@H]2c1cc(OC)c(OC)c(OC)c1 [6,7-O,O-DEMETHYLENE-6,7-O,O-DIMETHYLEPIPODOPHYLLOTOXIN]	16.7%	23.3%	40%
COc1cc2c(cc1OC)[C@H](OC(=O)c1ccc(C)cc1)[C@H]1COC(=O)[C@@H]1[C@@H]2c1cc(OC)c(OC)c(OC)c1	6.7%	16.7%	33.3%
COc1cc2c(cc1OC)[C@H](OC(=O)Cc1ccccc1)[C@H]1COC(=O)[C@@H]1[C@@H]2c1cc(OC)c(OC)c(OC)c1	3.3%	13.3%	26.7%
CC(=O)O[C@@H]1C[C@H](O)[C@@]23CO[C@@H](O)[C@]1(C)[C@@H]2C[C@@H](O)[C@]1(C)[C@@H]3C(=O)[C@H](OC(C)=O)[C@@]2(C)[C@H](c3ccoc3)C[C@H]3O[C@]321 [TOOSENDANIN]	10%	20%	50%
CCCCCC(=O)O[C@@H]1c2cc(OC)c(OC)cc2[C@@H](c2cc(OC)c(OC)c(OC)c2)[C@H]2C(=O)OC[C@@H]21	23.3%	26.7%	43.3%
CCCCCCCC(=O)O[C@H]1c2cc(OC)c(OC)cc2[C@@H](c2cc(OC)c(OC)c(OC)c2)[C@H]2C(=O)OC[C@@H]21	10%	30%	53.3%
COc1cc([C@@H]2c3cc4c(cc3[C@H](O)[C@H]3COC(=O)[C@H]23)OCO4)cc(OC)c1OC [PODOFILOX]	13.3%	23.3%	40%
COc1cc2c(cc1OC)[C@H](OC(=O)c1ccc([N+](=O)[O-])cc1)[C@H]1COC(=O)[C@@H]1[C@@H]2c1cc(OC)c(OC)c(OC)c1	3.3%	13.3%	46.7%
COc1cc2c(cc1OC)[C@@H](OC(=O)Cc1cccc3ccccc13)[C@H]1COC(=O)[C@@H]1[C@@H]2c1cc(OC)c(OC)c(OC)c1	13.3%	20%	50%
CCCC(=O)O[C@H]1c2cc(OC)c(OC)cc2[C@@H](c2cc(OC)c(OC)c(OC)c2)[C@H]2C(=O)OC[C@@H]21	6.7%	20%	33.3%
COc1cc2c(cc1OC)[C@H](OC(=O)c1cccc([N+](=O)[O-])c1)[C@H]1COC(=O)[C@@H]1[C@@H]2c1cc(OC)c(OC)c(OC)c1	3.3%	16.7%	36.7%
COc1cc([C@@H]2c3cc(OCc4ccccc4)c(OCc4ccccc4)cc3[C@H](O)[C@H]3COC(=O)[C@H]23)cc(OC)c1OC [6,7-O,O-DEMETHYLENE-6,7-O,O-DIBENZYLPODOPHYLLOTOXIN]	10%	33.3%	33.3%
COc1cc([C@@H]2c3cc(OCc4ccccc4)c(OCc4ccccc4)cc3[C@@H](OC(=O)Cc3cccc4ccccc34)[C@H]3COC(=O)[C@H]23)cc(OC)c1OC	3.3%	26.7%	33.3%
CCCC(=O)O[C@@H]1c2cc(OC)c(OC)cc2[C@@H](c2cc(OC)c(OC)c(OC)c2)[C@H]2C(=O)OC[C@@H]21	3.3%	10%	36.7%
CCCCCC(=O)O[C@@H]1c2cc(OCc3ccccc3)c(OCc3ccccc3)cc2[C@@H](c2cc(OC)c(OC)c(OC)c2)[C@H]2C(=O)OC[C@@H]21	10%	13.3%	33.3%
COc1cc([C@@H]2c3cc(O)c(O)cc3[C@H](O)[C@H]3COC(=O)[C@H]23)cc(OC)c1OC [6,7-O,O-DEMETHYLENEPODOPHYLLOTOXIN]	0%	6.7%	23.3%
COc1cc([C@@H]2c3cc(OCc4ccccc4)c(OCc4ccccc4)cc3[C@@H](OC(=O)c3cccc([N+](=O)[O-])c3)[C@H]3COC(=O)[C@H]23)cc(OC)c1OC	3.3%	6.7%	33.3%
COc1cc2c(cc1OC)[C@@H](OC(=O)c1cccc([N+](=O)[O-])c1)[C@H]1COC(=O)[C@@H]1[C@@H]2c1cc(OC)c(OC)c(OC)c1	10%	26.7%	36.7%
COc1cc2c(cc1OC)[C@H](OC(=O)CCl)[C@H]1COC(=O)[C@@H]1[C@@H]2c1cc(OC)c(OC)c(OC)c1	0%	13.3%	26.7%
COc1cc2c(cc1OC)[C@H](OC(=O)c1cccc(Cl)c1)[C@H]1COC(=O)[C@@H]1[C@@H]2c1cc(OC)c(OC)c(OC)c1	3.3%	23.3%	50%
COc1cc2c(cc1OC)[C@H](OC(=O)c1ccccc1)[C@H]1COC(=O)[C@@H]1[C@@H]2c1cc(OC)c(OC)c(OC)c1	10%	26.7%	36.7%
